Measurements published in ChEMBL document CHEMBL1136933 (J Med Chem, 2009).

Columns and labels:
[1] = biological target: T1, Muscarinic acetylcholine receptor M1 (Rattus norvegicus, UniProt P08482); test: Activation of rat muscarinic M1 receptor expressed in CHO cells co-expressing Gq protein assessed as potentiation of acetylcholine-induced intracellular Ca2+ mobilization; assay type: functional, cell-based
T1 sequence (P08482 whole entry): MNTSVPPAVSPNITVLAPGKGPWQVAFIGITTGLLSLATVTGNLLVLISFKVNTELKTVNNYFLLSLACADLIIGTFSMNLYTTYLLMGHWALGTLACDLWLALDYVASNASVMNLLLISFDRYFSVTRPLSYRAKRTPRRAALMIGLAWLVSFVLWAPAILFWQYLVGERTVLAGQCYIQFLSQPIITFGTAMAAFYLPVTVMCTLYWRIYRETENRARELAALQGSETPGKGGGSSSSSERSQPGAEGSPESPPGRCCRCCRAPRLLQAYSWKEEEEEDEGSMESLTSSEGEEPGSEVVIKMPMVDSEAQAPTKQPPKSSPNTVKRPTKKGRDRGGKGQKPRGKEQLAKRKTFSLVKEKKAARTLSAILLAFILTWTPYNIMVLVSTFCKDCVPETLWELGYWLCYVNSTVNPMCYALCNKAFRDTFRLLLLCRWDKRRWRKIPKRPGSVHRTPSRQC

[2] = biological target: T2, Muscarinic acetylcholine receptor M5 (Homo sapiens) (UniProt P08912); test: Activation of human muscarinic M5 receptor expressed in CHO cells coexpressing Gq protein assessed as potentiation of acetylcholine-induced intracellular Ca2+ mobilization at 30 uM relative to acetylcholine; assay type: functional, cell-based
T2 sequence (whole entry): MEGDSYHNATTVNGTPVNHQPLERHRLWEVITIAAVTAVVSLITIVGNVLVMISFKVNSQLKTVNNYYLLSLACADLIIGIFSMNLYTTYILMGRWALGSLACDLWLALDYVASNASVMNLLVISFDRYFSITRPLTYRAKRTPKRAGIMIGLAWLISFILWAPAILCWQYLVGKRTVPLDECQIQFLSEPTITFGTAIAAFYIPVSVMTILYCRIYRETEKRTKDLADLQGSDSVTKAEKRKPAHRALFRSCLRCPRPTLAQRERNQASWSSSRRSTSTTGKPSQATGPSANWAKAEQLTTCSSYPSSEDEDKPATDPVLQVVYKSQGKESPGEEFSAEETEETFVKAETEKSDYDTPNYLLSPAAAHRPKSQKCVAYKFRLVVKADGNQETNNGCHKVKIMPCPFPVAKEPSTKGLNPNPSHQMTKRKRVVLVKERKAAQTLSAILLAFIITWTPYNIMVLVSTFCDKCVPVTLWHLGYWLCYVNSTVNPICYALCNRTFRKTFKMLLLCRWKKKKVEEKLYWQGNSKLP

[3] = biological target: T3, Muscarinic acetylcholine receptor M1 (Rattus norvegicus) (UniProt P08482); test: Activation of rat muscarinic M1 receptor expressed in CHO cells co-expressing Gq protein assessed as potentiation of acetylcholine-induced intracellular Ca2+ mobilization at 30 uM relative to acetylcholine; assay type: functional, cell-based
T3 sequence (whole entry): T1 sequence (P08482 whole entry)

[4] = biological target: T4, Muscarinic acetylcholine receptor M5 (Homo sapiens, UniProt P08912); test: Activation of human muscarinic M5 receptor expressed in CHO cells coexpressing Gq protein assessed as potentiation of acetylcholine-induced intracellular Ca2+ mobilization; assay type: functional, cell-based
T4 sequence (P08912 whole entry): T2 sequence (whole entry)

[5] = biological target: T2, Muscarinic acetylcholine receptor M5 (Homo sapiens); test: Inhibition of [3H]NMS binding to human muscarinic M5 receptor expressed in CHO cells coexpressing Gq protein at 30 uM by scintillation counting; assay type: cell-based
[6] = biological target: T5, Muscarinic acetylcholine receptor M3 (Homo sapiens, UniProt P20309); test: Activation of human muscarinic M3 receptor expressed in CHO cells coexpressing Gq protein assessed as potentiation of acetylcholine-induced intracellular Ca2+ mobilization; assay type: functional, cell-based
In short: (§1)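 Calcium flux assay. Stable CHO lines were seeded at 5 × 10^4 cells/well (M1, M3, M5) or 6 × 10^4 cells/well (Gqi5 M2, M4) and grown overnight at 37 °C, 5% CO2. Cells were loaded 1 h at 37 °C with 2 µM Fluo-4 AM. […] At least three independent determinations, each in duplicate or more.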
Target sequence in this assay (P20309 whole entry): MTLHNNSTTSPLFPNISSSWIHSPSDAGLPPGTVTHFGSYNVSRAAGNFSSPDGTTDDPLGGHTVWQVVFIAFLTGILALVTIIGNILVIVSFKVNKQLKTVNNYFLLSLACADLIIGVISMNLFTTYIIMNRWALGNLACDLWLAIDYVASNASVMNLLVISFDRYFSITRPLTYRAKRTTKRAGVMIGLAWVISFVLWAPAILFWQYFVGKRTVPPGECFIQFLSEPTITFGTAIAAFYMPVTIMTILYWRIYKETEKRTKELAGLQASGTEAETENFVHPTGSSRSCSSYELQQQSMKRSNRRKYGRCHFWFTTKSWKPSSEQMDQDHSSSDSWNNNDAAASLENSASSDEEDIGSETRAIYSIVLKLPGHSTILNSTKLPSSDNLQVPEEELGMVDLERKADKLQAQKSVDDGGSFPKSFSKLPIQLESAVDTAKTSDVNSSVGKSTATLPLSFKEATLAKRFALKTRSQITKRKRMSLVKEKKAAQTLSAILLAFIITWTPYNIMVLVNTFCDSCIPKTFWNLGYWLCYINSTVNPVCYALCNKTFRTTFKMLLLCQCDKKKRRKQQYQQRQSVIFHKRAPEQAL

[7] = biological target: T5, Muscarinic acetylcholine receptor M3; test: Activation of human muscarinic M3 receptor expressed in CHO cells coexpressing Gq protein assessed as potentiation of acetylcholine-induced intracellular Ca2+ mobilization at 30 uM relative to acetylcholine; assay type: functional, cell-based
Target sequence in this assay (P20309 whole entry, looked up): as the sequence (P20309 whole entry) above

[8] = biological target: T6, Muscarinic acetylcholine receptor M4 (Rattus norvegicus, UniProt P08485); test: Activation of rat muscarinic M4 receptor expressed in CHO cells coexpressing chimeric Gqi5 protein assessed as potentiation of acetylcholine-induced intracellular Ca2+ mobilization; assay type: functional, cell-based; in short: as §1
T6 sequence (P08485 whole entry): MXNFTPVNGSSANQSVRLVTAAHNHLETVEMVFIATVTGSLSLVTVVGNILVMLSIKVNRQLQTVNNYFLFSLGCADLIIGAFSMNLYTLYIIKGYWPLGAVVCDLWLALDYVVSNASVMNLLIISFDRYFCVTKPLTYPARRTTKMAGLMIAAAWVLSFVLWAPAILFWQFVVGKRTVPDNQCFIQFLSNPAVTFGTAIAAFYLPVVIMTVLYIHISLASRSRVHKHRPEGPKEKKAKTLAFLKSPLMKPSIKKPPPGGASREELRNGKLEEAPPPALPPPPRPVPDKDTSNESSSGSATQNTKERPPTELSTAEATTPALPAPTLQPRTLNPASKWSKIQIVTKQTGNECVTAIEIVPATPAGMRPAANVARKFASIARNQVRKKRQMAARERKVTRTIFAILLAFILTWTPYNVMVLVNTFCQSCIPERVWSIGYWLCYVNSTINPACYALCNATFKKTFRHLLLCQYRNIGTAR

[9] = biological target: T7, Muscarinic acetylcholine receptor M2 (Rattus norvegicus, UniProt P10980); test: Activation of rat muscarinic M2 receptor expressed in CHO cells co-expressing chimeric Gqi5 protein assessed as potentiation of acetylcholine-induced intracellular Ca2+ mobilization; assay type: functional, cell-based; in short: as §1
T7 sequence (P10980 whole entry): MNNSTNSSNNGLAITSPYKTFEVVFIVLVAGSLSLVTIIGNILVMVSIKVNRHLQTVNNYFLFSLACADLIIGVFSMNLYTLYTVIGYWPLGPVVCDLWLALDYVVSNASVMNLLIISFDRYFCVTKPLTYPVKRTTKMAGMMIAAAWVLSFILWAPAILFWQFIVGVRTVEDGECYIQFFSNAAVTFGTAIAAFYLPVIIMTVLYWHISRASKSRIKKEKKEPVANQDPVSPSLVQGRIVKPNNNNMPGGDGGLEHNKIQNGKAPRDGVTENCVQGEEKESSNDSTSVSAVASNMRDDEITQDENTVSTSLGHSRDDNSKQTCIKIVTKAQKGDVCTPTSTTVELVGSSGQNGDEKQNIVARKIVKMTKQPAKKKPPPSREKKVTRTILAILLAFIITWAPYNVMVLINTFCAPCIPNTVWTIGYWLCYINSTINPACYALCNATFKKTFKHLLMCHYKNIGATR

[10] = biological target: T8, Muscarinic acetylcholine receptor M2 (Rattus norvegicus) (UniProt P10980); test: Activation of rat muscarinic M2 receptor expressed in CHO cells coexpressing chimeric Gqi5 protein assessed as potentiation of acetylcholine-induced intracellular Ca2+ mobilization at 30 uM relative to acetylcholine; assay type: functional, cell-based
T8 sequence (whole entry): T7 sequence (P10980 whole entry)

| EC50 [1] | %max [2] | %max [3] | EC50 [4] | inhibition [5] | EC50 [6] | %max [7] | EC50 ([8]; cho) | EC50 ([9]; cho) | %max [10] | EC50 ([8]; read-out: EC50) | EC50 ([9]; read-out: EC50) | SMILES |
| --- | --- | --- | --- | --- | --- | --- | --- | --- | --- | --- | --- | --- |
| > 30 µM | 58.9% | 13.8% | 1.86 µM |  |  |  |  |  |  |  |  | O=C1C(=O)N(Cc2ccc(OC(F)(F)F)cc2)c2ccc(OC(F)(F)F)cc21 |
| 3.99 µM | 51.7% | 62.7% | 1.93 µM |  |  |  |  |  |  |  |  | O=C1C(=O)N(Cc2ccc(Br)cc2)c2c(F)cccc21 |
| > 30 µM | 51.9% | 12.3% | 4.07 µM |  |  |  |  |  |  |  |  | O=C1C(=O)N(Cc2ccccc2Cl)c2ccc(OC(F)(F)F)cc21 |
| 6.21 µM | 36.1% | 47.8% | 4.09 µM |  |  |  |  |  |  |  |  | O=C1C(=O)N(Cc2ccccc2C(F)(F)F)c2ccc(F)cc21 |
| > 30 µM | 36.4% | 11.6% | > 10 µM |  |  |  |  |  |  |  |  | O=C1C(=O)N(Cc2ccc(Br)cc2F)c2ccc(OC(F)(F)F)cc21 |
| > 30 µM | 30.9% | 41.3% | > 30 µM |  |  |  |  |  |  |  |  | O=C1C(=O)N(Cc2ccccc2C(F)(F)F)c2c(F)cccc21 |
| 7.09 µM | 67.2% | 25.7% | 1.85 µM |  |  |  |  |  |  |  |  | O=C1C(=O)N(Cc2ccc(C(F)(F)F)cc2)c2ccc(OC(F)(F)F)cc21 |
| > 30 µM | 70.1% | 28.6% | 1.7 µM |  |  |  |  |  |  |  |  | COc1cccc(CN2C(=O)C(=O)c3cc(OC(F)(F)F)ccc32)c1 |

Continued, compound first:

| SMILES | EC50 [1] | %max [2] | %max [3] | EC50 [4] | inhibition [5] | EC50 [6] | %max [7] | EC50 ([8]; cho) | EC50 ([9]; cho) | %max [10] | EC50 ([8]; read-out: EC50) | EC50 ([9]; read-out: EC50) |
| --- | --- | --- | --- | --- | --- | --- | --- | --- | --- | --- | --- | --- |
| O=C1C(=O)N(Cc2ccc(Br)cc2)c2ccccc21 | 6.04 µM | 74.4% | 82.4% | 4.08 µM | 50% | 6.38 µM | 65.5% | Not Active | Not Active |  |  |  |
| O=C1C(=O)N(Cc2ccc(C(F)(F)F)cc2)c2c(F)cccc21 | 5.18 µM | 71.1% | 60.9% | 3.26 µM |  |  |  |  |  |  |  |  |
| O=C1C(=O)N(Cc2ccc(C(F)(F)F)cc2)c2c(Cl)cccc21 | 3.2 µM | 70.8% | 67% | 2.11 µM |  | 2.22 µM | 78% |  |  | 55% | > 10 µM | 2.84 µM |
| COc1ccc(CN2C(=O)C(=O)c3cccc(Cl)c32)cc1 | 5.38 µM | 30.3% | 49.4% | 3.96 µM |  |  |  |  |  |  |  |  |
| COc1cccc(CN2C(=O)C(=O)c3c(Cl)ccc(Cl)c32)c1 | > 30 µM | 35.1% | 13.3% | 7.15 µM |  |  |  |  |  |  |  |  |
| COc1ccc(CN2C(=O)C(=O)c3ccccc32)cc1 | > 10 µM | 29.2% | 43.6% | > 30 µM |  |  |  |  |  |  |  |  |
| Cc1ccccc1CN1C(=O)C(=O)c2cc(OC(F)(F)F)ccc21 | > 30 µM | 60% | 26.2% | 3.28 µM |  |  |  |  |  |  |  |  |
